Measured values: ChEMBL document CHEMBL1153806, “Preclinical efficacy of a carboxylesterase 2-activated prodrug of doxazolidine” (J Med Chem, 2009)
The source made the active and inactive calls. The rule behind the calls is not given here.

What was measured:
[1] = test system: Mus musculus; assay: Toxicity in athymic nude mouse xenografted with human NCI-H1435 cells expressing CES2 gene assessed as lipid […] in hepatocytes administered with six iv injection of 3 to 4 mg/kg by hematoxylin/eosin staining-based microscopy; type: organism-based, Hepatocyte; parameters: dose 3-4 mg/kg, route intravenous
Procedure, shortened: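 Female athymic nude mice, 4–6 weeks old, 10 per group. About 2 × 10⁶ H1435 cells were implanted s.c. into the left flank. I.v. tail-vein doses (Dox-equivalent) were given on days 7, 14, 21, 56, 63 and 70 in 5% DMSO/95% D5W. At sacrifice, organs were fixed in 10% formalin for 24 h and paraffin-embedded. Sections were cut at 4 µm and stained with hematoxylin/eosin for microscopy.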

[2] = test system: HepG2; assay: Antitumor activity against human HepG2 cells expressing CES2 gene xenografted in NOD/SCID mouse assessed as inhibition of tumor growth at 4 to 5 mg/kg, iv administered on day 7, 14 and 21 after tumor implantation; type: functional, organism-based
Procedure, shortened: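 NOD/SCID females, 4–6 weeks old, each given ~1.5 × 10⁷ N-Hep G2 cells s.c. in the left flank; 10 mice/group. Dosed i.v. by tail vein on days 7, 14 and 21, in mg/kg Dox-equivalent, from DMSO diluted into D5W (5% DMSO/95% D5W), 100 µL/mouse. Vehicle-only controls. The 3 mg/kg group was redosed at 5 mg/kg on days 45 and 52. Tumor volume (π × short diameter² × long diameter/6) measured weekly.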

[3] = Toxicity in NOD/SCID mouse xenografted with human HepG2 cells expressing CES2 gene assessed as mortality rate at 3 mg/kg, iv administered on day 7, 14 and 21 after tumor implantation; type: organism-based; parameters: dose 3 mg/kg, route intravenous; conditions: in vivo, read-out: Activity
Procedure, shortened: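 Female NOD/SCID mice, 4–6 weeks old, 10 per group. About 1.5 × 10⁷ N-Hep G2 cells were injected s.c. into the left flank. Tail-vein i.v. dosing (mg/kg Dox-equivalent weight) was given on days 7, 14 and 21. Vehicle was 5% DMSO/95% D5W, and controls received vehicle only. Body weight was measured weekly over the first 5 weeks. Survival was followed to study end.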

[4] = test system: NCI-H1435; assay: Antitumor activity against human NCI-H1435 cells expressing CES2 gene xenografted in athymic nude mouse assessed as inhibition of tumor growth at 2.5 mg/kg, iv administered on day 7, 14 and 21 after tumor implantation; type: functional, organism-based; parameters: dose 2.5 mg/kg
Procedure, shortened: (§1)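 Athymic nude females, 4–6 weeks old, given ~2 × 10⁶ H1435 cells s.c. in the left flank on day 0; 10 mice/group. I.v. tail-vein doses (Dox-equivalent mg/kg) in 5% DMSO/95% D5W on days 7, 14 and 21, with all groups retreated on days 56, 63 and 70; vehicle controls. Caliper volume π × short² × long/6. Cube roots analysed with day-7 size as baseline covariate, by period.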

[5] = test system: NCI-H1435; assay: Antitumor activity against human NCI-H1435 cells expressing CES2 gene xenografted in pentyl PABC-doxazolidine-pretreated athymic nude mouse assessed as inhibition of tumor growth at 2.5 mg/kg, iv administered on day 56 after tumor implantation; type: functional, organism-based; parameters: dose 2.5 mg/kg; procedure, shortened: as §1
[6] = test system: NCI-H1435; assay: Antitumor activity against human NCI-H1435 cells expressing CES2 gene xenografted in pentyl PABC-doxazolidine-pretreated athymic nude mouse assessed as inhibition of tumor growth at 2.5 mg/kg, iv administered on day 63 after tumor implantation; type: functional, organism-based; parameters: dose 2.5 mg/kg; procedure, shortened: as §1
[7] = test system: NCI-H1435; assay: Antitumor activity against human NCI-H1435 cells expressing CES2 gene xenografted in pentyl PABC-doxazolidine-pretreated athymic nude mouse assessed as inhibition of tumor growth at 2.5 mg/kg, iv administered on day 70 after tumor implantation; type: functional, organism-based; parameters: dose 2.5 mg/kg; procedure, shortened: as §1
[8] = test system: Mus musculus; assay: Toxicity in athymic nude mouse xenografted with human NCI-H1435 cells expressing CES2 gene at 3 to 4 mg/kg, iv administered on day 7, 14 and 21 after tumor implantation; type: organism-based; parameters: dose 3-4 mg/kg, route intravenous; conditions: in vivo
[9] = test system: Mus musculus; assay: Toxicity in athymic nude mouse xenografted with human NCI-H1435 cells expressing CES2 gene assessed as occurrence of diarrhea at 3 to 4 mg/kg, iv administered on day 7, 14 and 21 after tumor implantation; type: organism-based; parameters: dose 3-4 mg/kg, route intravenous; conditions: in vivo
[10] = test system: Mus musculus; assay: Toxicity in NOD/SCID mouse xenografted with human HepG2 cells expressing CES2 gene assessed as occurrence of diarrhea at 3 mg/kg, iv administered on day 7, 14 and 21 after tumor implantation; type: organism-based; parameters: dose 3 mg/kg, route intravenous; conditions: in vivo
[11] = test system: NCI-H1435; assay: Antitumor activity against human NCI-H1435 cells expressing CES2 gene xenografted in athymic nude mouse assessed as reduction in tumor size at 2.5 mg/kg, iv administered on day 7, 14 and 21 after tumor implantation; type: functional, organism-based; parameters: dose 2.5 mg/kg; procedure, shortened: as §1
[12] = test system: NCI-H1435; assay: Antitumor activity against human NCI-H1435 cells expressing CES2 gene xenografted in athymic nude mouse assessed as slowing of tumor growth at 2.5 mg/kg, iv administered as three weekly infusion from day 21 to 56 after tumor implantation; type: functional, organism-based; parameters: dose 2.5 mg/kg; procedure, shortened: as §1
[13] = test system: Mus musculus; assay: Toxicity in athymic nude mouse xenografted with human NCI-H1435 cells expressing CES2 gene assessed as myofibril disorganization and vacuolization of heart tissue administered with six iv injection of 2.5 mg/kg by hematoxylin/eosin staining-based microscopy; type: organism-based; parameters: dose 2.5 mg/kg, route intravenous; conditions: in vivo
Procedure, shortened: (§2)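 Hearts and livers taken from the H1435 nude-mouse study (six i.v. injections) after CO₂/cervical dislocation. Fixed in 10% formalin for 24 h, paraffin-embedded, and cut at 4 µm. Slides deparaffinized in xylene and ethanol, stained with Mayer's hematoxylin for 2 min, blued in 1% ammonium hydroxide, and counterstained with eosin for 30 s. Examined by light microscopy.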

[14] = test system: Mus musculus; assay: Toxicity in athymic nude mouse xenografted with human NCI-H1435 cells expressing CES2 gene assessed as occurrence of cardiomyocyte necrosis administered with six iv injection of 2.5 mg/kg by hematoxylin/eosin staining-based microscopy; type: organism-based; parameters: dose 2.5 mg/kg, route intravenous; conditions: in vivo; procedure, shortened: as §2
[15] = test system: Mus musculus; assay: Toxicity in athymic nude mouse xenografted with human NCI-H1435 cells expressing CES2 gene assessed as appearance of fibrotic damage in heart tissue administered with six iv injection of 2.5 mg/kg by hematoxylin/eosin staining-based microscopy; type: organism-based; parameters: dose 2.5 mg/kg, route intravenous; conditions: in vivo; procedure, shortened: as §2
[16] = test system: Mus musculus; assay: Toxicity in athymic nude mouse xenografted with human NCI-H1435 cells expressing CES2 gene assessed as uniformity in punktate staining pattern of hepatocytes administered with six iv injection of 2.5 mg/kg by hematoxylin/eosin staining-based microscopy; type: organism-based, Hepatocyte; parameters: dose 2.5 mg/kg, route intravenous; procedure, shortened: as §2
[17] = test system: Mus musculus; assay: Toxicity in athymic nude mouse xenografted with human NCI-H1435 cells expressing CES2 gene assessed as occurrence of fatty liver administered with six iv injection of 2.5 mg/kg by hematoxylin/eosin staining-based microscopy; type: organism-based; parameters: dose 2.5 mg/kg, route intravenous; conditions: in vivo; procedure, shortened: as §2
[18] = test system: Mus musculus; assay: Toxicity in athymic nude mouse xenografted with human NCI-H1435 cells expressing CES2 gene assessed as vacuolar degeneration of kidney tissue administered with six iv injection of 2.5 mg/kg by hematoxylin/eosin staining-based microscopy; type: organism-based; parameters: dose 2.5 mg/kg, route intravenous; conditions: in vivo
Procedure, shortened: (§3)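 Kidney and ileum taken from the H1435 nude-mouse study (six i.v. injections). Formalin-fixed for 24 h, paraffin-embedded, and cut into 4 µm sections. Sections deparaffinized in xylene, rehydrated through an ethanol series, stained in Harris hematoxylin for 50 s with eosin, then dehydrated and mounted. Morphology assessed by microscopy.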

[19] = test system: Mus musculus; assay: Toxicity in athymic nude mouse xenografted with human NCI-H1435 cells expressing CES2 gene assessed as vacuolar damage in ileum administered with six iv injection of 2.5 mg/kg by hematoxylin/eosin staining-based microscopy; type: organism-based; parameters: dose 2.5 mg/kg, route intravenous; conditions: in vivo; procedure, shortened: as §3
[20] = test system: Mus musculus; assay: Toxicity in athymic nude mouse xenografted with human NCI-H1435 cells expressing CES2 gene assessed as inflammatory cell infiltration in ileum administered with six iv injection of 2.5 mg/kg by hematoxylin/eosin staining-based microscopy; type: organism-based; parameters: dose 2.5 mg/kg, route intravenous; conditions: in vivo; procedure, shortened: as §3

Structure (SMILES) | Activity [1] | inhibition [2] | mortality [3] [%] | inhibition [4] | inhibition [5] | inhibition [6] | inhibition [7] | Activity [8] | Activity [9] | Activity [10] | Activity [11] | Activity [12] | Activity [13] | Activity [14] | Activity [15] | Activity [16] | Activity [17] | Activity [18] | Activity [19] | Activity [20]
COc1cccc2c1C(=O)c1c(O)c3c(c(O)c1C2=O)C[C@@](O)(C(=O)CO)C[C@@H]3O[C@H]1C[C@@H]2NCO[C@@H]2[C@H](C)O1 [DOXAZOLIDINE] | Toxic | – | – | – | – | – | – | – | – | – | – | – | – | – | – | – | – | – | – | –
COc1cccc2c1C(=O)c1c(O)c3c(c(O)c1C2=O)C[C@@](O)(C(=O)CO)C[C@@H]3O[C@H]1C[C@H](N)[C@H](O)[C@H](C)O1 [DOXORUBICIN] | Toxic | Active | 70 | Active | inactive | inactive | inactive | Non-toxic | Non-toxic | Non-toxic | Active | Active | Toxic | Toxic | Toxic | Non-toxic | Non-toxic | Toxic | Non-toxic | Non-toxic
